What was measured:
[1] = Cytotoxicity against human DU145 cells assessed as growth inhibition after 48 hrs by SRB assay; assay type: functional, DU-145
Outline: (§1)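 Cells kept at 37 °C, 5% CO2, up to passage 15. Plated at 7500 cells/well in DMEM with 5% FBS and 1% gentamycin, grown 24 h, then given 10-fold serial dilutions for 48 h. Fixed with 10% TCA (final), SRB-stained, read at 540 nm, normalized at 630 nm. GI50 is the concentration halving net protein staining versus controls, taken from optical density data.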

[2] = system: NCI-H460; experiment: Cytotoxicity against human NCI-H460 cells assessed as growth inhibition after 48 hrs by SRB assay; assay type: functional; outline: as §1
[3] = target: Tubulin (Bos taurus, UniProt Q6B856+Q862L2+Q862F3); experiment: Inhibition of bovine brain tubulin polymerization preincubated for 15 mins by spectrophotometric analysis
Outline: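 Purified bovine brain tubulin, 1.0 mg/mL (10 μM), in 0.8 M monosodium glutamate pH 6.6 with 4% DMSO and varied compound. Temperature jumped from 0 to 30 °C; turbidity at 350 nm followed for 20 min.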

[4] = Cytotoxicity against human SKOV3 cells assessed as growth inhibition after 48 hrs by SRB assay; assay type: functional, SK-OV-3; outline: as §1
[5] = target: T1, Tubulin (Bos taurus) (UniProt Q6B856+Q862L2+Q862F3); experiment: Displacement of [3H]colchicine from bovine brain tubulin at 1 uM after 10 mins by scintillation counting analysis
Outline: (§2)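 1.0 μM tubulin with 5.0 μM [3H]colchicine and inhibitor at 1.0 or 5.0 μM. Buffer: 5% DMSO, 1.0 M monosodium glutamate pH 6.6, 0.5 mg/mL BSA, 0.1 M glucose-1-phosphate, 1.0 mM MgCl2, 1.0 mM GTP. Incubated 10 min at 37 °C, stopped with ice-cold water, collected on DEAE-cellulose filters and scintillation counted. Corrected for filter binding without tubulin; % inhibition against no-inhibitor controls.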

[6] = target: T2, Leucine aminopeptidase (Sus scrofa, UniProt Q29571); experiment: Prodrug conversion assessed as porcine leucine aminopeptidase-mediated compound cleavage by HPLC analysis; assay type: ADME; details: pig
T2 sequence (Q29571 whole entry): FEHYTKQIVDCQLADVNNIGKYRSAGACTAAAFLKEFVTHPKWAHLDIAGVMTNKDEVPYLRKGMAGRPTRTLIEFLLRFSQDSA
Outline: (§3)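 Porcine kidney microsomal LAP; units defined with 24 mM L-leucine p-nitroanilide in 50 mM sodium phosphate pH 7.2 at 37 °C. Enzyme preincubated in the same buffer at 37 °C, then substrate added. Aliquots were quenched with acetonitrile on ice, centrifuged and run on C18 HPLC (acetonitrile/water, 0.05% TFA, 1.0 mL/min, 22 °C, diode-array UV). Cleavage % from the parent/prodrug peak-area ratio; amounts from calibration curves.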

[7] = target: T2, Leucine aminopeptidase; experiment: Prodrug conversion assessed as porcine leucine aminopeptidase-mediated compound cleavage after 24 hrs using 3.6 units of enzyme by HPLC analysis; assay type: ADME; details: pig; outline: as §3
[8] = system: NCI-H460; experiment: Cytotoxicity against human NCI-H460 cells assessed as growth inhibition using compound dissolved in water after 48 hrs by SRB assay; assay type: functional; details: NCI-H460, 48 h; outline: as §1
[9] = Cytotoxicity against human SKOV3 cells assessed as growth inhibition using compound dissolved in DMSO after 48 hrs by SRB assay; assay type: functional; details: SK-OV-3, 48 h; outline: as §1
[10] = Cytotoxicity against human SKOV3 cells assessed as growth inhibition using compound dissolved in water after 48 hrs by SRB assay; assay type: functional; details: SK-OV-3, 48 h; outline: as §1
[11] = system: NCI-H460; experiment: Cytotoxicity against human NCI-H460 cells assessed as growth inhibition using compound dissolved in DMSO after 48 hrs by SRB assay; assay type: functional; details: NCI-H460, 48 h; outline: as §1
[12] = Cytotoxicity against human DU145 cells assessed as growth inhibition using compound dissolved in water after 48 hrs by SRB assay; assay type: functional; details: DU-145, 48 h; outline: as §1
[13] = Cytotoxicity against human DU145 cells assessed as growth inhibition using compound dissolved in DMSO after 48 hrs by SRB assay; assay type: functional; details: DU-145, 48 h; outline: as §1
[14] = Retention time of the compound by HPLC analysis; assay type: physicochemical
Outline: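 Reversed-phase C18 HPLC (4.6 × 150 mm, 5 μm) at 25 °C with diode-array detection at 190–400 nm. Acetonitrile against water or 0.1% TFA/water. Gradient 10% to 100% acetonitrile over 40 min, or in method C 10% acetonitrile for 5 min then to 100% over 5–25 min, at 1.0 mL/min.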

[15] = target: T1, Tubulin (Bos taurus); experiment: Displacement of [3H]colchicine from bovine brain tubulin at 5 uM after 10 mins by scintillation counting analysis; outline: as §2
[16] = target: T2, Leucine aminopeptidase; experiment: Prodrug conversion assessed as porcine leucine aminopeptidase-mediated compound cleavage at 25 hrs using 0.12 units of enzyme by HPLC analysis; assay type: ADME; details: pig; outline: as §3
[17] = target: T2, Leucine aminopeptidase; experiment: Activity at porcine leucine aminopeptidase by HPLC analysis; assay type: ADME; details: pig; outline: as §3
[18] = system: MDA-MB-231; experiment: Induction of tumor-specific vascular damage in luciferase expressing human MDA-MB-231 cells xenografted in SCID mouse assessed as reduction in light emission at 10 mg/kg at 24 hrs post dose by bioluminescence imaging assay (reference value: 24%); assay type: functional; details: MDA-MB-231, 24 h
[19] = system: MDA-MB-231; experiment: Induction of tumor-specific vascular damage in luciferase expressing human MDA-MB-231 cells xenografted in SCID mouse assessed as reduction in light emission at 15 mg/kg at 24 hrs post dose by bioluminescence imaging assay (reference value: 24%); assay type: functional; details: MDA-MB-231, 24 h
[20] = system: MDA-MB-231; experiment: Induction of tumor-specific vascular damage in luciferase expressing human MDA-MB-231 cells xenografted in SCID mouse assessed as reduction in light emission at 10 mg/kg at 4 hrs post dose by bioluminescence imaging assay (reference value: 22%); assay type: functional; details: MDA-MB-231, 4 h
[21] = system: MDA-MB-231; experiment: Induction of tumor-specific vascular damage in luciferase expressing human MDA-MB-231 cells xenografted in SCID mouse assessed as reduction in light emission at 15 mg/kg at 4 hrs post dose by bioluminescence imaging assay (reference value: 22%); assay type: functional; details: MDA-MB-231, 4 h

SMILES	GI50 [1] [µM]	GI50 [2] [µM]	IC50 [3] [µM]	GI50 [4] [µM]	GI50 ([1]; Homo sapiens, DU-145, 48 h) [µM]	GI50 ([2]; Homo sapiens, NCI-H460, 48 h) [µM]	Drug metabolism [6]	also measured
COc1ccc(/C=C\c2cc(OC)c(OC)c(OC)c2)c(N)c1.Cl	0.0285	0.0263	2.5	0.00735	–	–	–	–
COc1ccc(/C=C\c2cc(OC)c(OC)c(OC)c2)cc1O [COMBRETASTATIN A4]	–	–	–	–	0.00602	0.005	–	inhibition [5]: 84%; GI50 ([4]; Homo sapiens, SK-OV-3, 48 h): 0.00506 µM
COc1ccc(/C=C\c2cc(OC)c(OC)c(OC)c2)cc1N	–	–	–	–	0.0033	0.00449	–	GI50 ([4]; Homo sapiens, SK-OV-3, 48 h): 0.00445 µM
COc1ccc(/C=C\c2cc(OC)c(OC)c(OC)c2)c(NC(=O)[C@@H](N)CO)c1NC(=O)[C@@H](N)CO.Cl.Cl	> 86.6	> 86.6	–	> 86.6	–	–	metabolite_notdetected	–
COc1ccc2c(c1NC(=O)[C@@H](N)CO)CCCC=C2c1cc(OC)c(OC)c(OC)c1.Cl	–	–	–	47	–	–	< 10%	Drug metabolism [7]: < 10%
COc1ccc2c(c1NC(=O)[C@@H](N)CO)CCCC=C2c1cc(OC)c(OC)c(OC)c1	–	–	–	–	> 81.3	45.9	–	GI50 ([4]; Homo sapiens, SK-OV-3, 48 h): 44.9 µM
COc1ccc(/C=C/c2cc(OC)c(OC)c(OC)c2)c(NC(=O)CN)c1.Cl	–	–	–	–	–	–	100%	GI50 [8]: 0.38 µM; GI50 [9]: 0.427 µM; GI50 [10]: 0.426 µM; GI50 [11]: 0.418 µM; GI50 [12]: 0.674 µM; GI50 [13]: 0.63 µM
COc1ccc(/C=C\c2cc(OC)c(OC)c(OC)c2)c(N)c1	–	–	1.1	0.0266	0.0331	0.0401	–	Retention_time [14]: 31.29 min
COc1ccc2c(c1N)CCCC=C2c1cc(OC)c(OC)c(OC)c1	–	–	1.3	–	0.00226	0.00185	–	GI50 ([4]; Homo sapiens, SK-OV-3, 48 h): 0.000137 µM; inhibition [15]: 82%
COc1ccc(/C=C\c2cc(OC)c(OC)c(OC)c2)c(NC(=O)CN)c1NC(=O)CN.Cl.Cl	–	–	–	–	–	–	< 50%	GI50 [8]: > 96.6 µM; Drug metabolism [16]: > 95%; GI50 [9]: 39.3 µM; GI50 [10]: > 56.4 µM; GI50 [11]: > 68.5 µM; GI50 [12]: > 90.4 µM; GI50 [13]: > 64.7 µM
COc1ccc2c(c1NC(=O)CN)CCC=C2c1cc(OC)c(OC)c(OC)c1.Cl	0.0585	0.042	–	0.0485	–	–	100%	Activity [17]: 15.5 µM/min; inhibition in vivo at 10 mg/kg [18]: 55%; inhibition in vivo at 15 mg/kg [19]: 90%; inhibition in vivo at 10 mg/kg [20]: 70%; inhibition in vivo at 15 mg/kg [21]: 97%
COc1ccc2c(c1NC(=O)[C@@H](N)CO)CCC=C2c1cc(OC)c(OC)c(OC)c1.Cl	26	18.6	–	11.6	–	–	< 10%	Drug metabolism [7]: < 10%
COc1ccc(/C=C\c2cc(OC)c(OC)c(OC)c2)cc1NC(=O)[C@@H](N)CO [OMBRABULIN]	0.0164	0.0241	14	0.00902	–	–	95%	–
COc1ccc(/C=C\c2cc(OC)c(OC)c(OC)c2)cc1NC(=O)[C@@H](N)CO.Cl	0.00334	0.00387	13	0.00396	–	–	95%	–

Reference: ChEMBL document CHEMBL3763088, “Design, synthesis, and biological evaluation of water-soluble amino acid prodrug conjugates derived from combretastatin, dihydronaphthalene, and benzosuberene-based parent vascular disrupting agents” (Bioorg Med Chem, 2016)
